# Measured values: ChEMBL document CHEMBL2146441, “2,6-Disubstituted imidazo[2,1-b][1,3,4]thiadiazoles: search for anticancer agents” (2012)
# Columns and labels:
# Format in all cases: functional
# [1] = tested on: SK-MEL-2; assay: Cytotoxicity against human SK-MEL-2 cells assessed as cell growth at 10^-5 M after 48 hrs by SRB assay; details: SK-MEL-2, 48 h, read-out: Activity
# [2] = tested on: U-251; assay: Cytotoxicity against human U251 cells assessed as cell growth at 10^-5 M after 48 hrs by SRB assay; details: U-251, 48 h, read-out: Activity
# [3] = tested on: OVCAR-5; assay: Growth inhibition of human OVCAR5 cells after 48 hrs by SRB assay; details: OVCAR-5, 48 h
# How it was run: (§1)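 Adherent NCI-60 lines grown in RPMI 1640 with 5% FBS, seeded at 5000–40,000 cells/well, and preincubated 24 h at 37 °C, 5% CO2. Compound, stocked in DMSO, given either once at 10^-5 M or at five 10-fold dilutions for 48 h. Cells fixed with cold TCA (final 10%), stained with 0.4% SRB, and read at 515 nm. GI50 taken as 50% reduction in net protein increase versus time-zero and control plates.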
# [4] = Growth inhibition of human MDA-MB-81 cells after 48 hrs by SRB assay
# [5] = tested on: HT-29; assay: Cytotoxicity against human HT-29 cells assessed as cell growth at 10^-4 M after 48 hrs by SRB assay; details: HT-29, 48 h, read-out: Activity
# How it was run: (§2)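 NCI-60 five-dose screen. Cells were grown in RPMI 1640 with 5% FBS and seeded at 5000–40,000 cells/well according to doubling time. They were pre-incubated 24 h at 37 °C in 5% CO₂, and time-zero (Tz) plates were TCA-fixed at drug addition. Five 10-fold dilutions of DMSO stock were applied for 48 h. Read-out was SRB staining, 515 nm absorbance, with percent growth calculated versus Tz and untreated control.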
# [6] = tested on: IGROV-1; assay: Cytotoxicity against human IGROV1 cells assessed as cell growth at 10^-5 M after 48 hrs by SRB assay; details: IGROV-1, 48 h, read-out: Activity; how it was run: as §2
# [7] = tested on: COLO; assay: Cytotoxicity against human COLO […] cells assessed as cell growth at 10^-7 M after 48 hrs by SRB assay; details: read-out: Activity
# How it was run: (§3)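 NCI-60 screen: lines kept in RPMI 1640 with 5% FBS, seeded at 5000–40,000 cells/well by doubling time, preincubated 24 h at 37 °C in 5% CO2. Time-zero plates TCA-fixed at drug addition. DMSO stocks diluted in medium, 48 h exposure. Fixation in cold TCA (final 10% adherent, 16% suspension), 0.4% SRB stain, solubilised in 10 mM Tris base, A515. Percent growth computed against control and time-zero.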
# [8] = tested on: MCF7; assay: Cytotoxicity against human MCF7 cells assessed as cell growth at 10^-7 M after 48 hrs by SRB assay; details: MCF7, 48 h, read-out: Activity
# [9] = tested on: RXF 393; assay: Cytotoxicity against human RXF393 cells assessed as cell growth at 10^-4 M after 48 hrs by SRB assay; details: RXF 393, 48 h, read-out: Activity
# [10] = tested on: NCI-H460; assay: Cytotoxicity against human NCI-H460 cells assessed as cell growth at 10^-4 M after 48 hrs by SRB assay; details: NCI-H460, 48 h, read-out: Activity
# [11] = Cytotoxicity against human NCI-ADR-RES cells assessed as cell growth at 10^-6 M after 48 hrs by SRB assay; details: read-out: Activity
# [12] = tested on: PC-3; assay: Cytotoxicity against human PC3 cells assessed as cell growth at 10^-7 M after 48 hrs by SRB assay; details: PC-3, 48 h, read-out: Activity
# [13] = tested on: SW-620; assay: Cytotoxicity against human SW620 cells assessed as cell growth at 10^-7 M after 48 hrs by SRB assay; details: SW-620, 48 h, read-out: Activity
# [14] = tested on: SF-539; assay: Cytotoxicity against human SF539 cells assessed as cell growth at 10^-5 M after 48 hrs by SRB assay; details: SF-539, 48 h, read-out: Activity
# [15] = tested on: 786-0; assay: Cytotoxicity against human 786-0 cells assessed as cell growth at 10^-8 M after 48 hrs by SRB assay; details: 786-0, 48 h, read-out: Activity; how it was run: as §3
# [16] = tested on: HCC 2998; assay: Growth inhibition of human HCC2998 cells after 48 hrs by SRB assay; details: HCC 2998, 48 h; how it was run: as §1
# [17] = tested on: SK-MEL-2; assay: Cytotoxicity against human SK-MEL-2 cells assessed as cell growth at 10^-8 M after 48 hrs by SRB assay; details: SK-MEL-2, 48 h, read-out: Activity
# [18] = tested on: DU-145; assay: Cytotoxicity against human DU145 cells assessed as cell growth at 10^-4 M after 48 hrs by SRB assay; details: DU-145, 48 h, read-out: Activity; how it was run: as §3
# [19] = tested on: PC-3; assay: Cytotoxicity against human PC3 cells assessed as cell growth at 10^-5 M after 48 hrs by SRB assay; details: PC-3, 48 h, read-out: Activity
# [20] = tested on: HCT-15; assay: Cytotoxicity against human HCT15 cells assessed as cell growth at 10^-4 M after 48 hrs by SRB assay; details: HCT-15, 48 h, read-out: Activity; how it was run: as §2
# [21] = tested on: U-251; assay: Cytotoxicity against human U251 cells assessed as cell growth at 10^-4 M after 48 hrs by SRB assay; details: U-251, 48 h, read-out: Activity
# [22] = tested on: SK-MEL-28; assay: Cytotoxicity against human SK-MEL-28 cells assessed as cell growth at 10^-8 M after 48 hrs by SRB assay; details: SK-MEL-28, 48 h, read-out: Activity
# [23] = tested on: SF-268; assay: Cytotoxicity against human SF268 cells assessed as cell growth at 10^-8 M after 48 hrs by SRB assay; details: SF-268, 48 h, read-out: Activity
# [24] = tested on: OVCAR-5; assay: Cytotoxicity against human OVCAR5 cells assessed as cell growth at 10^-7 M after 48 hrs by SRB assay; details: OVCAR-5, 48 h, read-out: Activity
# [25] = tested on: DU-145; assay: Cytotoxicity against human DU145 cells assessed as cell growth at 10^-5 M after 48 hrs by SRB assay; details: DU-145, 48 h, read-out: Activity; how it was run: as §3
# [26] = tested on: MDA-MB-468; assay: Growth inhibition of human MDA-MB-468 cells after 48 hrs by SRB assay; details: MDA-MB-468, 48 h; how it was run: as §1
# [27] = tested on: BT-549; assay: Cytotoxicity against human BT549 cells assessed as cell growth at 10^-7 M after 48 hrs by SRB assay; details: BT-549, 48 h, read-out: Activity; how it was run: as §3
# [28] = tested on: NCI-H460; assay: Cytotoxicity against human NCI-H460 cells assessed as cell growth at 10^-6 M after 48 hrs by SRB assay; details: NCI-H460, 48 h, read-out: Activity
# [29] = tested on: HOP-62; assay: Cytotoxicity against human HOP62 cells assessed as cell growth at 10^-6 M after 48 hrs by SRB assay; details: HOP-62, 48 h, read-out: Activity; how it was run: as §2
# [30] = tested on: UACC-62; assay: Cytotoxicity against human UACC62 cells assessed as cell growth at 10^-6 M after 48 hrs by SRB assay; details: UACC-62, 48 h, read-out: Activity
# [31] = tested on: UACC-62; assay: Cytotoxicity against human UACC62 cells assessed as cell growth at 10^-5 M after 48 hrs by SRB assay; details: UACC-62, 48 h, read-out: Activity
SMILES,growth at 10 µM [1] [%],growth at 10 µM [2] [%],GI50 [3] [µM],LC50 [3] [µM],TGI [3] [µM],GI50 [4] [µM],growth at 100 µM [5] [%],growth at 10 µM [6] [%],growth at 0.1 µM [7] [%],growth at 0.1 µM [8] [%],growth at 100 µM [9] [%],growth at 100 µM [10] [%],growth at 1 µM [11] [%],growth at 0.1 µM [12] [%],growth at 0.1 µM [13] [%],growth at 10 µM [14] [%],growth at 0.01 µM [15] [%],GI50 [16] [µM],LC50 (concentration causing 50% net cell kill) [16] [µM],TGI [16] [µM],also measured
COc1ccc(-c2nn3cc(-c4ccc(O)cc4O)nc3s2)cc1,9,-41,3.43,> 100,> 100,1.37,-20,9,106,89,-63,2,81,91,96,-82,97,4.37,> 100,84.4,growth at 0.01 µM [17]: 93%; growth at 100 µM [18]: 2%; growth at 10 µM [19]: 14%; growth at 100 µM [20]: 4%; growth at 100 µM [21]: -46%; growth at 0.01 µM [22]: 95%; growth at 0.01 µM [23]: 97%; growth at 0.1 µM [24]: 90%; growth at 10 µM [25]: 27%; GI50 [26]: 1.5 µM; LC50 [26]: > 100 µM; TGI [26]: 17.6 µM; growth at 0.1 µM [27]: 94%; growth at 1 µM [28]: 75%; growth at 1 µM [29]: 81%; growth at 1 µM [30]: 81%; growth at 10 µM [31]: 24%
COc1ccc(-c2nn3cc(-c4cccc(N)c4)nc3s2)cc1,39,44,8.54,> 100,47.1,1.58,-48,20,101,78,-90,-31,85,81,95,-11,106,1.08,> 100,> 100,growth at 0.01 µM [17]: 93%; growth at 100 µM [18]: -41%; growth at 10 µM [19]: 10%; growth at 100 µM [20]: 1%; growth at 100 µM [21]: -17%; growth at 0.01 µM [22]: 95%; growth at 0.01 µM [23]: 100%; growth at 0.1 µM [24]: 103%; growth at 10 µM [25]: 41%; GI50 [26]: 1.83 µM; LC50 [26]: > 100 µM; TGI [26]: 9.32 µM; growth at 0.1 µM [27]: 98%; growth at 1 µM [28]: 76%; growth at 1 µM [29]: 84%; growth at 1 µM [30]: 71%; growth at 10 µM [31]: 26%
